The text below walks through data of ChEMBL document CHEMBL5653631, “A Potent and Selective ULK1 Inhibitor Suppresses Autophagy and Sensitizes Cancer Cells to Nutrient Stress” (iScience, 2018).

Experiment [1] has as its target Mitogen-activated protein kinase 8 (Homo sapiens) (UniProt P45983). The experiment is described as follows: Inhibition of human recombinant JNK1 at 40 nM related to control ULK1.
Experiment [2] deals with SRSF protein kinase 3 (Homo sapiens) (UniProt Q9UPE1). Nature of the experiment: Inhibition of human recombinant MSSK1 at 40 nM in presence of ATP by radiometric assay relative to control.
Experiment [3] concerns the target Serine/threonine-protein kinase 25 (Homo sapiens) (UniProt O00506). The experiment is described as follows: Inhibition of human recombinant YSK1 at 40 nM related to control ULK1.
Experiment [4] deals with Proto-oncogene tyrosine-protein kinase receptor Ret (Homo sapiens) (UniProt P07949). Nature of the experiment: Inhibition of human recombinant RET at 40 nM in presence of ATP by radiometric assay relative to control.
Sequence of Proto-oncogene tyrosine-protein kinase receptor Ret (Homo sapiens) (P07949 whole entry): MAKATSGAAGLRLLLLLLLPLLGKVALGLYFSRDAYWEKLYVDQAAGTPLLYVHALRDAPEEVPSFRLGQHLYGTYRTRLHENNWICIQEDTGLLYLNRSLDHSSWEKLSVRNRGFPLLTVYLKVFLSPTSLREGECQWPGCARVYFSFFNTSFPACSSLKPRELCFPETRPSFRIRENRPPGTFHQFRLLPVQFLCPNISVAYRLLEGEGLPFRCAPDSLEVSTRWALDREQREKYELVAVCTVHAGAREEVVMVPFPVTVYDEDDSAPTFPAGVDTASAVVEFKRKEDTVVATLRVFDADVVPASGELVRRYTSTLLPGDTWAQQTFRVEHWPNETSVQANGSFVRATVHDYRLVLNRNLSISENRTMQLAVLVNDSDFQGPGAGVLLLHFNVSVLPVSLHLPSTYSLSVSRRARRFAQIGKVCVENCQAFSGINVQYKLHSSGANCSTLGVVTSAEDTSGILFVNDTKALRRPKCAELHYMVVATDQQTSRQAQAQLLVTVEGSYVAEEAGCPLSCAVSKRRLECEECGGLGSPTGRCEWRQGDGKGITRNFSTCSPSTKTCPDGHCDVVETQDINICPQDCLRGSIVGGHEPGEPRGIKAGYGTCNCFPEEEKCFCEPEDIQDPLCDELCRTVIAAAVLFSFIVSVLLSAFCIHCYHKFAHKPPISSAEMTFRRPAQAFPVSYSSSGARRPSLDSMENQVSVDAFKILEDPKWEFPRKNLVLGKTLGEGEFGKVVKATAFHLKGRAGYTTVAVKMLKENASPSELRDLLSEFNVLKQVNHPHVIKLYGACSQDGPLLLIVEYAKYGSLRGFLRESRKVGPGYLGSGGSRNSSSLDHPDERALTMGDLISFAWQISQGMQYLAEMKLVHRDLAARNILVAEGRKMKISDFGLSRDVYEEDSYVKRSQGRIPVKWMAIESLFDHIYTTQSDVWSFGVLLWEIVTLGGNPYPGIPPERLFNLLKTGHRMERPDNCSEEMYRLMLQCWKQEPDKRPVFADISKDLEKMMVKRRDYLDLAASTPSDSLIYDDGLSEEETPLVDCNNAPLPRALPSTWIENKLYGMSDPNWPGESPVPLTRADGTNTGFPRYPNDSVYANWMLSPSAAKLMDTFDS
The target of experiment [5] is RAC-gamma serine/threonine-protein kinase (Homo sapiens) (UniProt Q9Y243). The experiment is described as follows: Inhibition of human recombinant AKT3 at 40 nM related to control ULK1. A digest of the protocol:
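Radiometric activity assays in a panel of 327 human recombinant kinases, each run in duplicate at one inhibitor concentration. Activity remaining is expressed as percent of vehicle control, and percent inhibition is calculated as 100% minus percent activity remaining.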

Experiment [6] has as its target MAP kinase-activated protein kinase 3 (Homo sapiens) (UniProt Q16644). Nature of the experiment: Inhibition of human recombinant MAPKAPK3 at 500 nM related to control ULK1.
Experiment [7] addresses Protein kinase C theta type (Homo sapiens) (UniProt Q04759). The experiment is described as follows: Inhibition of human recombinant PKCt at 500 nM in presence of ATP by radiometric assay relative to control.
For experiment [8], the target named is Serine/threonine-protein kinase MARK2 (Homo sapiens) (UniProt Q7KZI7). Nature of the experiment: Inhibition of human recombinant MARK2 at 500 nM related to control ULK1.
Sequence of Serine/threonine-protein kinase MARK2 (Homo sapiens) (Q7KZI7 whole entry): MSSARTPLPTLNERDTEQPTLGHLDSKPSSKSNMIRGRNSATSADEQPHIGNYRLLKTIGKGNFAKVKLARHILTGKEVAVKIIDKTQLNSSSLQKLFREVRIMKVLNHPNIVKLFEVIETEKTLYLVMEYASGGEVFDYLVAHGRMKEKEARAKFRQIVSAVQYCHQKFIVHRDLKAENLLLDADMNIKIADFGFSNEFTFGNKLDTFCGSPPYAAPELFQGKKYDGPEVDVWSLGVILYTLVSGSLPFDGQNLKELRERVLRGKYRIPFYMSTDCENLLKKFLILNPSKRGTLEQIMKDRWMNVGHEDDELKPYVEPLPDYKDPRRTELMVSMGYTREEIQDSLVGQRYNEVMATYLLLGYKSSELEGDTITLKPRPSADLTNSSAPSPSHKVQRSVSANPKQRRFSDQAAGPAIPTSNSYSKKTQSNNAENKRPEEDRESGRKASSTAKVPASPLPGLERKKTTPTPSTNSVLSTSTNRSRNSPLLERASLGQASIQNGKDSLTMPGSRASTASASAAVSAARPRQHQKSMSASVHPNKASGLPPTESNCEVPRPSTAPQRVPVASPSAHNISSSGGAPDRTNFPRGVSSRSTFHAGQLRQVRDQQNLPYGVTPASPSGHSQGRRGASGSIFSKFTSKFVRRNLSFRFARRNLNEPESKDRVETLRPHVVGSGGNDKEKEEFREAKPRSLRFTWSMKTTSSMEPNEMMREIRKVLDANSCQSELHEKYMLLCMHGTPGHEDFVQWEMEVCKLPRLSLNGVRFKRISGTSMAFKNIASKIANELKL
In experiment [9] the target is Wee1-like protein kinase 2 (Homo sapiens) (UniProt P0C1S8). Nature of the experiment: Inhibition of human recombinant Wee1B at 500 nM related to control ULK1.
In experiment [10] the target is eIF-2-alpha kinase GCN2 (Homo sapiens) (UniProt Q9P2K8). Nature of the experiment: Inhibition of human recombinant GCN2 at 15 nM related to control ULK1.
Experiment [11] addresses T1, Receptor-interacting serine/threonine-protein kinase 1 (Homo sapiens) (UniProt Q13546).
T1 sequence (whole entry): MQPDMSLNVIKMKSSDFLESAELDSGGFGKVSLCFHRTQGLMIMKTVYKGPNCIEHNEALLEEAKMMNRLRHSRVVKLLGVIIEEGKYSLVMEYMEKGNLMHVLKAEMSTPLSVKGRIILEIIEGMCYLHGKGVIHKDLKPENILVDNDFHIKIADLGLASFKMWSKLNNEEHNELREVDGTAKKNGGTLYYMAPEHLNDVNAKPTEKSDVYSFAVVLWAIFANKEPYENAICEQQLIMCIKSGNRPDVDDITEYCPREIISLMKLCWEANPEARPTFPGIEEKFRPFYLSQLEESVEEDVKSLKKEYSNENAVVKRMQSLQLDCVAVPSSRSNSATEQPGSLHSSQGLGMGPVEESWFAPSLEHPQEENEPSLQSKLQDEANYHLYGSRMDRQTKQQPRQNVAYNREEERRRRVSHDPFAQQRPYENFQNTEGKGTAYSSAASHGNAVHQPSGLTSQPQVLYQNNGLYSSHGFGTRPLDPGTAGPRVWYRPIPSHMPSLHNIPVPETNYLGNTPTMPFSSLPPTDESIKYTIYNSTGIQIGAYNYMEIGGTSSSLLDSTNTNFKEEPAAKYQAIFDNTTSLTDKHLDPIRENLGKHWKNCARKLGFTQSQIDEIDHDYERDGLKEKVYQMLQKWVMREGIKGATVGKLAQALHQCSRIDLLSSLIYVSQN
Nature of the experiment: Inhibition of human recombinant RIPK1 at 15 nM in presence of ATP by radiometric assay relative to control.

The target of experiment [12] is T2, Interleukin-1 receptor-associated kinase 4 (Homo sapiens) (UniProt Q9NWZ3).
T2 sequence (whole entry): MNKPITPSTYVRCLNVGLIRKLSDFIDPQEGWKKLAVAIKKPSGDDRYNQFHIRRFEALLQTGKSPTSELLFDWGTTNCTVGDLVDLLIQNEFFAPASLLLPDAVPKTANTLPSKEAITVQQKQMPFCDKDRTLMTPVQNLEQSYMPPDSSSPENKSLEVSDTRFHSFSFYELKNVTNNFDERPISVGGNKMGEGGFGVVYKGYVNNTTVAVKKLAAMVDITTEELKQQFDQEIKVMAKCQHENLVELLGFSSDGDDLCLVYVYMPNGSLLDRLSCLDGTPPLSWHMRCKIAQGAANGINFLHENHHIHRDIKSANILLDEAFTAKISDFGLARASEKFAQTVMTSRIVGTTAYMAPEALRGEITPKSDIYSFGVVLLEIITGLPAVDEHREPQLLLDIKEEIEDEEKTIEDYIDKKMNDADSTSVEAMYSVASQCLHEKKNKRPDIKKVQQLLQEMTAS
The experiment is described as follows: Inhibition of human recombinant IRAK4 at 15 nM related to control ULK1.

The target in experiment [13] is Receptor tyrosine-protein kinase erbB-2 (Homo sapiens) (UniProt P04626). Nature of the experiment: Inhibition of human recombinant ErbB2 at 15 nM related to control ULK1.
The target in experiment [14] is Interleukin-1 receptor-associated kinase 1 (Homo sapiens) (UniProt P51617). The experiment is described as follows: Inhibition of human recombinant IRAK1 at 15 nM in presence of ATP by radiometric assay relative to control.
Sequence of Interleukin-1 receptor-associated kinase 1 (Homo sapiens) (P51617 whole entry, looked up): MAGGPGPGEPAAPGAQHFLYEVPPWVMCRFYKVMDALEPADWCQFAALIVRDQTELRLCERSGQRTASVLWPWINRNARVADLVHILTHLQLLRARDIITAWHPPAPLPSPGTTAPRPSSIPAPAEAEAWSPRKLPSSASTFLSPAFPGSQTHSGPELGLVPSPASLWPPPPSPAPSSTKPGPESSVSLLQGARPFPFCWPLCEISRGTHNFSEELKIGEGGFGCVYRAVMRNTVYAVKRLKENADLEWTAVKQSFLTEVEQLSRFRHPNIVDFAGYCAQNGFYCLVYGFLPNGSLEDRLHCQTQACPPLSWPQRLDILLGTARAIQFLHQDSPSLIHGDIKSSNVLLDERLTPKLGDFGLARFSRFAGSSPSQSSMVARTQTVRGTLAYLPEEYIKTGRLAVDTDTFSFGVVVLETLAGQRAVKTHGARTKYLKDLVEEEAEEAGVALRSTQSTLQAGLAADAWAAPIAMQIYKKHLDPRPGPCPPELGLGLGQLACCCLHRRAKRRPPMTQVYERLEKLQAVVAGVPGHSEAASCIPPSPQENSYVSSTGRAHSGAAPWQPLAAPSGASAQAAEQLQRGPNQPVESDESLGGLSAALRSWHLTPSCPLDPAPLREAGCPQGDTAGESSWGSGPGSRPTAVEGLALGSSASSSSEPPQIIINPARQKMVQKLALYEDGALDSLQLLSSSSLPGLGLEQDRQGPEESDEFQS
Experiment [15] has as its target T3, Serine/threonine-protein kinase DCLK3 (Homo sapiens) (UniProt Q9C098).
T3 sequence (whole entry): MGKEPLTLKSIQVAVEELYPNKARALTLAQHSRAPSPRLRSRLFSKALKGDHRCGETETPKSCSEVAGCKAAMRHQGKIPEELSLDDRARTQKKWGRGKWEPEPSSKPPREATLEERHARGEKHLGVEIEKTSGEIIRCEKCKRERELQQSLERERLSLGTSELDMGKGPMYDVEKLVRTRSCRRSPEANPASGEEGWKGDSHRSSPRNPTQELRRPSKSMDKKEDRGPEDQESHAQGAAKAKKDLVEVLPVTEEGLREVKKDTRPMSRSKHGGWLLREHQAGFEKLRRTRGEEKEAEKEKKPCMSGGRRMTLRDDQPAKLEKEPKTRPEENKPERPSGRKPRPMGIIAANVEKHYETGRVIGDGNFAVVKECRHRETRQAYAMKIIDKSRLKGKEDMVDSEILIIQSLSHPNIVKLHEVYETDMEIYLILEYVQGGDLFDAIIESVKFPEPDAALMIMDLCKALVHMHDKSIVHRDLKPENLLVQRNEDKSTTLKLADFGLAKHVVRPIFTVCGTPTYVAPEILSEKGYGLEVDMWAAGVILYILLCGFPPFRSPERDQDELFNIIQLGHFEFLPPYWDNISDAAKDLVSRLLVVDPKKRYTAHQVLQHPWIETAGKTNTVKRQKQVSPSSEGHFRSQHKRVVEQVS
The experiment is described as follows: Inhibition of human recombinant DCAMKL3 at 15 nM related to control ULK1.

Sequence of MAP kinase-activated protein kinase 3 (Homo sapiens) (Q16644 whole entry, looked up): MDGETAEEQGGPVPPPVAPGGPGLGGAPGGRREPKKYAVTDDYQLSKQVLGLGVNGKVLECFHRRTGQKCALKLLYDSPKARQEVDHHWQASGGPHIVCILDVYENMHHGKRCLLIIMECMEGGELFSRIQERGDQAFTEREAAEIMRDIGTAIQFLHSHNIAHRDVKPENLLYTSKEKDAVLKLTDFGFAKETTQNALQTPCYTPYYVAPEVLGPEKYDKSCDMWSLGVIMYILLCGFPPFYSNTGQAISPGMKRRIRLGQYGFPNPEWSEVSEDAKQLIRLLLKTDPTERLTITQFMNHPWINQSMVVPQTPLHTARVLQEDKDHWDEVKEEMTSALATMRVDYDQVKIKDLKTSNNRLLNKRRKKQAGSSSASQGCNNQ
Sequence of RAC-gamma serine/threonine-protein kinase (Homo sapiens) (Q9Y243 whole entry): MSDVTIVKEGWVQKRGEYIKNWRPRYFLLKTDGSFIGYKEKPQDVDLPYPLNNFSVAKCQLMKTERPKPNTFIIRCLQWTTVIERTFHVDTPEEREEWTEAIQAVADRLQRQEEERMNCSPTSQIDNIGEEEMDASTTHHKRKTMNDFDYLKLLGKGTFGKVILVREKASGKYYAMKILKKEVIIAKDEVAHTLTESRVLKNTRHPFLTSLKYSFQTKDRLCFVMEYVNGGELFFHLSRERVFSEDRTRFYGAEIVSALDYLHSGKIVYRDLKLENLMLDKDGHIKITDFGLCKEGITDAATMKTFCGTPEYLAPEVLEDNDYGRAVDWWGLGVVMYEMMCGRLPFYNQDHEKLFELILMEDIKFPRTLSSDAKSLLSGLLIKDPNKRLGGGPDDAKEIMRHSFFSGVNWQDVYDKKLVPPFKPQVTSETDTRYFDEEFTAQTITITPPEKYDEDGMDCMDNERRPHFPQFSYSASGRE
Sequence of Mitogen-activated protein kinase 8 (Homo sapiens) (P45983 whole entry): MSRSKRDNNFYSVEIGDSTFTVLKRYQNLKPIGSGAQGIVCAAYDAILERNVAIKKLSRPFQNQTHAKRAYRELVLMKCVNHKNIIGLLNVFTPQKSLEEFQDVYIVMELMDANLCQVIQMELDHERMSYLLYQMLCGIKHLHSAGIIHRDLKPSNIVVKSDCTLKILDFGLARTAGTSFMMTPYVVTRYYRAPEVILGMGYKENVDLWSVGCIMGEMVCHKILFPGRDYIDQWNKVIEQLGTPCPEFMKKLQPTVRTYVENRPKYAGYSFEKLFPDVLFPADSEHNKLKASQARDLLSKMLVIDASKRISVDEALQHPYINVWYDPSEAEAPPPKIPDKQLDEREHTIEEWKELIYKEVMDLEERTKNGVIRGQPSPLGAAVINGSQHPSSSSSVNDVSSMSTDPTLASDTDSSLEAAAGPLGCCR
Sequence of Protein kinase C theta type (Homo sapiens) (Q04759 whole entry, looked up): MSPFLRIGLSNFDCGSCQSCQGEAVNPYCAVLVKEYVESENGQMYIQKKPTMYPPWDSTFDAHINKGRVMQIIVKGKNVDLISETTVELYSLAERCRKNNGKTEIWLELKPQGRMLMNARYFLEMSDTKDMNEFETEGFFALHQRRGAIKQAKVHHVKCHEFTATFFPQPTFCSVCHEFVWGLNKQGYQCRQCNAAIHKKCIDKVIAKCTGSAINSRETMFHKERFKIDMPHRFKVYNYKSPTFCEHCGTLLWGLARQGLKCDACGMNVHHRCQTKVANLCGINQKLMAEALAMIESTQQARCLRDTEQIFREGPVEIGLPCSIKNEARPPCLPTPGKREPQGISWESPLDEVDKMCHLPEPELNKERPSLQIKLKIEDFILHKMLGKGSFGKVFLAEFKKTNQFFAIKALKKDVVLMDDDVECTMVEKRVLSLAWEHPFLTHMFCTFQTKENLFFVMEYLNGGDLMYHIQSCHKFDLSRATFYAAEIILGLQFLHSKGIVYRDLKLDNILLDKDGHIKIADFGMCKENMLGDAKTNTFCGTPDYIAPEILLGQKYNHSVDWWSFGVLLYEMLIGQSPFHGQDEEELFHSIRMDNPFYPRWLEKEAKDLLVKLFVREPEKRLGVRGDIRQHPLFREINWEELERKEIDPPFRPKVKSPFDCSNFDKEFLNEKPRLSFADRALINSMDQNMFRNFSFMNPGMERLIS
Sequence of Serine/threonine-protein kinase 25 (Homo sapiens) (O00506 whole entry, looked up): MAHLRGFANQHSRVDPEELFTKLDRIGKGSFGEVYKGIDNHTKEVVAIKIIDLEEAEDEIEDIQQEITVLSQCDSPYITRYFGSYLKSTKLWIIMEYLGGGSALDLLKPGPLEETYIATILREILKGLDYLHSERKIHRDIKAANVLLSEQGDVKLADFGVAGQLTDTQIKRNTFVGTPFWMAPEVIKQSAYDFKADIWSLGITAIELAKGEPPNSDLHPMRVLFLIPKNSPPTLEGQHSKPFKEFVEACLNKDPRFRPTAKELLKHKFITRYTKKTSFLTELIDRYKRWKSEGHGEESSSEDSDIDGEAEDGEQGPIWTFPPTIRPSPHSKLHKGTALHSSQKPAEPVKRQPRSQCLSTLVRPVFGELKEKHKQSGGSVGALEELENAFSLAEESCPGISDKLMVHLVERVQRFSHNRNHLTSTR

As a reminder, the inhibition is the share of the control response that was lost under treatment. As to `O=C(N[C@@H](C1CC1)C(F)(F)F)c1cc(-c2cnn3cc(-c4ccc(F)cc4)cnc23)cs1`, the fold change (FC) in experiment [1] came out at 0; in [3] it was 0; in [5] it was 0.03. Further, the inhibition in experiment [2] worked out at 13%; in [4], 0%.
On to `CNC(=O)c1ccccc1Oc1nc(Nc2cc(OC)c(OC)c(OC)c2)ncc1Br`, for which the fold change (FC) came to 0 in experiment [6], 0.68 in experiment [8] and 0.03 in experiment [9]. Besides, the inhibition in experiment [7] amounted to 0%.
`CC(C)[C@H](NC(=O)c1cc(-c2cnn3cc(-c4ccc(OCCN5CCCCC5)cc4)cnc23)cs1)C(F)(F)F`: the fold change (FC) turned out to be 0.09 in experiment [10], 0 in experiment [12], 0 in experiment [13] and 0.4 in [15]. Moreover, the inhibition came out at 1% in [11] and 36% in experiment [14].
